The test system of one data set is Plasmodium yoelii. Put plainly: Antiplasmodial activity against GFP-harboring Plasmodium yoelii sporozoites infected in human HepG2 cells expressing CD81 assessed as reduction in parasite growth treated every 24 hrs by DAPI staining-based fluorescence microscopic analysis. The following applies: HepG2, 24 h. The format is functional, organism-based. In outline:
(§1)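 Collagen-coated wells seeded with HepG2 (P. berghei), HepG2-CD81 (P. yoelii) or primary human hepatocytes (P. falciparum). Sporozoites added: 5×10^3 to 1×10^4 per well to the cell lines, 2.5×10^4 per well to hepatocytes. Compounds given at infection: top 10 µg/mL plus seven serial dilutions, renewed at 3 h and then every 24 h. Cultures grown 40 h (cell lines) or 8 days (hepatocytes) at 37°C. Methanol-fixed, HSP70 immunolabelled, DAPI counterstained. IC50 from logistic regression; triplicate.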

In data set [1] the test system is Plasmodium berghei. Put plainly: Antiplasmodial activity against GFP-harboring Plasmodium berghei sporozoites infected in human HepG2 cells assessed as reduction in parasite growth treated every 24 hrs by DAPI staining-based fluorescence microscopic analysis. The format is functional, organism-based. The following applies: HepG2, 24 h. The method in brief: as §1

The test system of data set [2] is Plasmodium berghei. Nature of the data set: Antiplasmodial activity against GFP-expressing gametocytes of Plasmodium berghei sporozoites in Anopheles stephensi mosquitoes feeded on blood from infected Swiss mouse assessed as reduction in mosquito infection at 100 mg/kg, ip pretreated for 1.5 hrs followed by blood feeding of mosquito and measured at 8 days post mosquitoes infection by fluorescence microscopic method relative to control. Details: scale not given: the % may be the effect or the level left. The format is functional. In outline:
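Swiss mice (female, 6 weeks) infected i.p. with PbGFP-infected red cells (200 µL, 3000 parasites/µL). Gametocytes monitored 4 days by Giemsa smear and exflagellation. Hybrid given i.p. at 100 mg/kg in DMSO 1.5 h before A. stephensi fed 1 h on mice with 1% gametocytes. Controls were untreated and DMSO-treated mice. Thirty mosquitoes per group dissected after 8 days. Midgut oocysts counted by fluorescence microscopy against control mosquitoes taken as 100%.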

The subject of data set [3] is Mus musculus. Put plainly: Acute toxicity in BALB/c mouse assessed as appearance of normal coloured mucosa at 300 to 500 mg/kg, po administered as single dose measured every day for 14 days. The format is organism-based. The following applies: in vivo, 336 h. The method in brief:
(§2)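 Female BALB/c mice, 6-8 weeks old, 20-23 g, in groups of three. Single oral dose of 300 or 500 mg/kg; vehicle DMSO 100% given to controls. Mice watched for signs of toxicity for 4 h after dosing. Physical appearance, injury, pain and illness recorded daily for 14 days. Euthanasia in a CO2 chamber on day 14 or earlier if suffering.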

In data set [4] the test system is Mus musculus. Put plainly: Acute toxicity in BALB/c mouse assessed as necrosis of kidney at 500 mg/kg, po administered as single dose measured at day 14 by haematoxylin and eosin staining based microscopic analysis. Format: organism-based. The following applies: in vivo. The method in brief: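 Female BALB/c mice, groups of three, single oral dose; vehicle DMSO 100% for controls. Mice euthanised with CO2 on day 14, or earlier if suffering. Gross necropsy performed. Spleen, liver and kidney fixed in formaldehyde 37%, stained with haematoxylin and eosin and examined by light microscopy.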

For data set [5], the system named is Mus musculus. Nature of the data set: Acute toxicity in BALB/c mouse assessed as behavioral changes at 300 mg/kg, po administered as single dose measured every day for 14 days. Format: organism-based. Particulars: in vivo, 336 h. In outline: as §2

We go through 1 compound from ChEMBL document CHEMBL4270646, “Novel antimalarial chloroquine- and primaquine-quinoxaline 1,4-di-N-oxide hybrids: Design, synthesis, Plasmodium life cycle stage profile, and preliminary toxicity studies” (Eur J Med Chem, 2018).

One may read the IC50 as the concentration needed to halve the response being measured.

For the compound `COc1cc(NC(C)CCCNC(=O)c2c(C)[n+]([O-])c3ccccc3[n+]2[O-])c2ncccc2c1` (stereo unspecified), the IC50 was 1.39 µM in the data set on Plasmodium yoelii and 5.19 µM in the data set on Plasmodium berghei [1]. Also, the Activity with Plasmodium berghei [2] is 20%; in the data set on Mus musculus [3] it was “Non-Toxic”; in the data set with Mus musculus [4], “Non-Toxic”; in the data set with Mus musculus [5], “Non-Toxic”.
